≈ marks a conversion by molar mass, not a printed value. Calls of active or inactive are those of the source. The rule behind the calls is not given here.
Key:
[1] = tested on: Candida albicans; test: microbe, parasite or virus in culture; format: functional; settings: CGMCC 2.2086, 24 h
[2] = tested on: Staphylococcus aureus; test: Antibacterial activity against Staphylococcus aureus CGMCC1.2465 after 24 hrs by turbidimetric method; format: functional; settings: for MIC50: CGMCC1.2465, 24 h
Outline: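 Inoculum was adjusted by OD620 to McFarland 0.5 and diluted to 1 × 10^6 cfu/mL. It was exposed to serial dilutions up to 25 μg/mL in Mueller-Hinton broth at 37 °C for 24 h, and absorbance was read at 620 nm. MIC50 was taken from triplicate tests. Ampicillin was the reference.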

[3] = tested on: A549; test: Cytotoxicity against human A549 cells after 48 hrs by SRB assay; format: functional, cell-based; settings: A549, 48 h
Outline: (§1)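 Cells plated 24 h, then exposed to serial dilutions up to 20 μg/mL for 48 h at 37 °C in 5% CO2. They were fixed with cold 50% TCA for 1 h at 4 °C, stained with 0.4% SRB in 1% acetic acid for 15 min, and the bound dye was dissolved in 10 mM Tris base. Absorbance was read at 560 nm. IC50 was taken from triplicate tests.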

[4] = tested on: SMMC-7721; test: Cytotoxicity against human SMMC7721 cells at >10 uM after 48 hrs by SRB assay; format: functional, cell-based
[5] = tested on: HeLa; test: Cytotoxicity against human HeLa cells after 48 hrs by SRB assay; format: functional, cell-based
Outline: as §1

[6] = tested on: A549; test: Cytotoxicity against human A549 cells at >10 uM after 48 hrs by SRB assay; format: functional, cell-based
[7] = tested on: HeLa; test: Cytotoxicity against human HeLa cells at >10 uM after 48 hrs by SRB assay; format: functional, cell-based
[8] = tested on: SMMC-7721; test: Cytotoxicity against human SMMC7721 cells after 48 hrs by SRB assay; format: functional, cell-based; settings: SMMC-7721, 48 h
Outline: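 Cells seeded 24 h, then exposed to serial dilutions (top concentration 20 μg/mL) for 48 h at 37 °C, 5% CO2. Fixed with ice-cold 50% TCA at 4 °C for 1 h, stained 15 min with 0.4% SRB in 1% acetic acid, dye solubilized in 10 mM Tris base, absorbance at 560 nm. Triplicate; IC50 reported. Paclitaxel and camptothecin as positive controls.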

Molecule `CC(=O)O[C@@H]1C[C@@H](C(C)C)[C@]2(CO)CC[C@@]3(C)[C@H]4C(=CC[C@]3(C)[C@@H]12)[C@@]1(C)CC[C@H](O)C(C)(C)[C@@H]1C[C@@H]4O` [RUBIARBONOL G] has an MIC50 [1] of 10.8 µM (≈ 5.58 µg/mL), an MIC50 [2] of over 25 µM and an IC50 [3] of 7 µM. For the same molecule, the Activity [4] was “inactive” and the IC50 [5] was 2.2 µM.

For `CC(=O)O[C@@H]1C[C@@H](C(C)C)[C@]2(CO)CC[C@@]3(C)[C@H]4C(=CC[C@]3(C)[C@@H]12)[C@@]1(C)C=CC(=O)C(C)(C)[C@@H]1C[C@@H]4O`, the Activity [6] was “inactive”, the Activity [4] was “inactive” and the IC50 [5] was 7.9 µM.

`CC(C)[C@@H]1C[C@@H](O)[C@H]2[C@@]1(C)CC[C@@]1(C)C3=CC[C@H]4C(C)(C)[C@@H](O)CC[C@]4(C)C3=CC[C@]21C` [RUBIYUNNANOL A] was tested, and the IC50 [3] was 9.8 µM, the Activity [4] was “inactive” and the IC50 [7] was over 10 µM.

`CC(C)[C@@H]1CC=C2[C@@]1(C)CC[C@@]1(C)[C@H]3C(=CC[C@]21C)[C@@]1(C)CC[C@H](O)C(C)(C)[C@@H]1C[C@@H]3O` [RUBIYUNNANOL B] was tested, and the IC50 [3] was 8.2 µM, the Activity [4] was “inactive” and the IC50 [5] was 5.3 µM.

In the case of `COC1=CC(=O)c2ccccc2C1=O` [2-Methoxy-1,4-naphthoquinone], the MIC50 [1] is reported as 16 µM (≈ 3.01 µg/mL), the IC50 [8] is reported as 4.3 µM and the Activity [2] is reported as “inactive”. The Activity [6] was “inactive” and the Activity [7] was “inactive”.

With `CC(=O)O[C@H]1C(=O)[C@@]2(C)[C@H]([C@H](OC(=O)c3ccccc3)[C@]3(O)C[C@H](OC(=O)[C@H](O)[C@@H](NC(=O)c4ccccc4)c4ccccc4)C(C)=C1C3(C)C)[C@]1(OC(C)=O)CO[C@@H]1C[C@@H]2O` [PACLITAXEL] the IC50 [5] was 0.6 µM.

For `O=C1c2ccccc2C(=O)c2cc(CO)c(O)cc21`, the Activity [6] was “inactive”, the Activity [4] was “inactive” and the IC50 [5] was 3 µM.

`CC1(C)S[C@@H]2[C@H](NC(=O)[C@H](N)c3ccccc3)C(=O)N2[C@H]1C(=O)O` [AMPICILLIN] showed an MIC50 [2] of 0.1 µM (≈ 0.0349 µg/mL).

In the case of `CC[C@@]1(O)C(=O)OCc2c1cc1n(c2=O)Cc2cc3ccccc3nc2-1` [CAMPTOTHECIN], the IC50 [8] is reported as 0.003 µM.

`Cc1c(O)cc2c(c1O)C(=O)c1ccc(O)cc1C2=O` showed an MIC50 [2] of 21.5 µM (≈ 5.81 µg/mL).

For `CC(=O)OC[C@H]1O[C@@H](Oc2cc3c(c(O)c2C)C(=O)c2ccc(O)cc2C3=O)[C@H](O[C@@H]2O[C@@H](C)[C@H](O)[C@@H](O)[C@H]2O)[C@@H](O)[C@@H]1O`, the Activity [6] was “inactive”, the Activity [4] was “inactive” and the IC50 [5] was 4.2 µM.

`Clc1ccc(COC(Cn2ccnc2)c2ccc(Cl)cc2Cl)c(Cl)c1` (stereo not drawn) [MICONAZOLE NITRATE] gave an MIC50 [1] of 0.9 µM.

For `CC(=O)OC[C@@]12CC[C@@]3(C)[C@H]4C(=CC[C@]3(C)[C@H]1[C@H](O)C[C@H]2C(C)C)[C@@]1(C)CC[C@H](O[C@@H]2O[C@H](CO[C@@H]3O[C@H](CO)[C@@H](O)[C@H](O)[C@H]3O)[C@@H](O)[C@H](O)[C@H]2O)C(C)(C)[C@@H]1C[C@@H]4O`, the Activity [6] was “inactive”, the Activity [4] was “inactive” and the IC50 [5] was 2.2 µM.

Source: ChEMBL document CHEMBL1833880, “Biologically active arborinane-type triterpenoids and anthraquinones from Rubia yunnanensis” (J Nat Prod, 2011)
